XBP1 UPR activ – activators of adaptive arm of unfolded protein response (XBP1) | CHO-XBP1 luciferase reporter, IRE1-XBP1 UPR activation, luminescence; percent of tunicamycin response, DMSO as zero | activation, % at 20 µM | 0.33% of 330,000 active;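 active = versus positive control, 20 µM dose yields 30% or more activation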
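Material: IRE1-XBP1 luciferase reporter CHO line / Quantity: one thousand reporter cells per well / Buffer or medium: F12 with 10% serum / Compound: 20 µM single concentration, DMSO 1% / Times: 6 h treatment, 37 °C / Detection: Steady-Glo luciferase glow luminescence, 10 min after reagent addition / Benchmarks: tunicamycin high, DMSO low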
Jurkat NFkB inh – lowers PMA/ionomycin-induced NF-kB signal in Jurkat cells; PMA/ionomycin-induced NF-kB luciferase reporter, luminescence; inhibition, % at 4 µM; 0.53% of 330,000 active; AID 435003; in the data active = inhibition above about 50%
Gli-Sufu antag – antagonists of Gli-Sufu signaling. Sufu-KO-LIGHT fibroblasts, Gli luciferase reporter luminescence. inhibition, % at 5 µM. 0.74% of 340,000 active. AID 588413;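 active = inhibition above about 55%, limit read from the data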
CHOP inh – CHOP inhibition in unfolded protein response; inhibition, % at 10 µM; 3.8% of 220,000 active; CHO-K1 CHOP-promoter luciferase, tunicamycin-induced, 15-18 h; AID 2732;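 active = compounds that reduced the stress-induced luciferase reporter signal by more than about 70% of percent inhibition, limit read from the data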
UPR CHOP act – activators of apoptotic arm of unfolded protein response (CHOP). CHO-CHOP luciferase reporter, UPR activation, luminescence; percent of tunicamycin response over DMSO baseline. activation, % at 10 µM. 0.34% of 330,000 active;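 active = at 10 µM dose, activation of 40% or more, normalized to positive control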
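Assay system: CHO cells with stable CHOP pathway luciferase reporter; Buffer or medium: F12 plus 10% serum; Times: 16-18 h cell attachment, then 6 h compound exposure, 37 °C; Signal: luciferase luminescence; Read-out basis: percent activation relative to tunicamycin control; Control set: tunicamycin high control, DMSO low control.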
697 NFkB inh – inhibitors of the PMA/ionomycin-induced NF-kB reporter in 697 B cells. inhibition, % at 4 µM. 0.33% of 330,000 active. 697 B-cell NF-kB luciferase reporter, 16 h; in the data active = inhibition above about 35%
Each line names hits and unclear results; the compound was inactive in the other large screens. Compounds with a hit are over-represented: about 3.9% of the library has one in this group of screens.

COc1ccc(-c2ccc([C@H]3[C@H]4C=CC[C@@H](C)[C@@H]4C(=O)N3Cc3ccccc3)c(F)c2)cc1OC	none
O=C(Nc1ccc(O)c2c(=O)cc(-c3ccccc3Cl)oc12)c1ccccc1Cl	none
Cc1cccc(OCc2nnc(SCC(=O)c3ccccc3)o2)c1	none
COc1ccc(CNC(=O)c2cc(-c3ccncc3)nc3c(C)cc(C)cc23)cc1OC	CHOP inh 89
Cc1cccc(NC(=O)C2CCN(S(=O)(=O)c3ccc4c(c3)NC(=O)CO4)CC2)c1	none (no result: CHOP inh)
CCc1ccc(NC(=O)CN(C(=O)N2CCN(CC)CC2)S(=O)(=O)c2ccc(C)cc2)cc1	none (no result: CHOP inh)
CC(C)CCOc1ccc(Cl)cc1CN1CCOCC1	CHOP inh 83
COc1cccc(NC(=O)c2ccccc2F)c1	none (no result: CHOP inh)
CC(C)CC(NC(=O)C(NC(=O)C(Cc1ccc(OCc2ccccc2)cc1)NC(=O)OC(C)(C)C)C(C)C)C(N)=O (centres undefined)	CHOP inh 95
Cc1ccc(C(=O)Nc2ccc(CC(=O)O)cc2)o1	none
CC(C)(C)c1cc[n+](C2=C([O-])c3ccccc3C(=O)/C2=N\S(=O)(=O)c2cccs2)cc1	CHOP inh 81
O=C(c1ccc(COc2ccccc2Cl)o1)N1N=C(C(F)F)CC1(O)C(F)F (centres undefined)	CHOP inh 75
CC(=O)C(C)n1c(CN2CCN(C(=O)c3ccco3)CC2)nc2c1c(=O)n(C)c(=O)n2C (centres undefined)	none (no result: CHOP inh)
O=C(CCCCn1c(=O)[nH]c2ccccc2c1=O)N1CCN(c2cccc(C(F)(F)F)c2)CC1	CHOP inh 88
O=C(O)C(Cc1ccc(Cl)cc1)Sc1nc2ccccc2[nH]1 (centres undefined)	none (no result: CHOP inh)
C=CCN(C(=O)CSC1=NC(=O)CN1C(C)=O)c1nc(C)c(-c2ccccc2)s1	CHOP inh 95
CCc1ccc2[nH]c(=O)c(CN(Cc3ccccc3)C(=O)Nc3ccccc3OC)cc2c1	CHOP inh 73
O=c1[nH]c(N/N=C/c2ccccc2Br)nnc1-c1ccccc1	none
COc1cccc(-c2nc(C(N)=O)c3[nH]c(=O)n(-c4cccc(Cl)c4)c3n2)c1OC	none
COC(=O)c1cc(Cl)c(NC(=O)/C=C/c2ccc(Cl)cc2Cl)cc1OC	CHOP inh 84
Cc1ccc(N2CC(C(=O)Nc3ccccc3OC(F)F)CC2=O)cc1 (centres undefined)	none (no result: CHOP inh)
Cc1nnc(NC(=O)c2ccc(F)c(S(=O)(=O)N3CCCCC3)c2)s1	none (no result: CHOP inh)
O=C(CCCCCn1c(=S)[nH]c2cc3c(cc2c1=O)OCO3)N1CCN(C2CCCCC2)CC1	CHOP inh 83.3
CC(C)=C1C2CCC1C1C(=O)N(NC(=O)COc3ccc(Cl)c(C)c3)C(=O)C21 (centres undefined)	CHOP inh 71.3
CC1(C)N=C(SCC(=O)Nc2ccc(Cl)cc2)C(c2ccccc2)=N1	CHOP inh 78
CC(C)Oc1ccc(C(=O)Nc2ccc(Cl)c(S(=O)(=O)Nc3ccc(Cl)cc3)c2)cc1	CHOP inh 71
O=C(N/N=C/c1c(O)ccc2ccccc12)Nc1ccccc1	none (no result: CHOP inh)
CCc1ccc(NC2=NCC(c3ccccc3)S2)cc1 (centres undefined)	none
CCc1cccc2c(C(=O)COC(=O)c3ccccc3)c[nH]c12	none
O=S(=O)(Nc1ccc(N=Nc2ccc(O)c3ccccc23)cc1)c1ccccc1	CHOP inh 89
Oc1ccc(/C=N/n2c3ccccc3c3ccccc32)cc1	CHOP inh 91.0
CCCCCCOc1ccc(N2C(=O)CC(N3CCN(CCN=CC4C(=O)CC(C)(C)CC4=O)CC3)C2=O)cc1 (centres undefined)	CHOP inh 71
CCOC(=O)C1=C(Cc2ccc(OC)cc2)C(=O)c2ccccc2C1=O	CHOP inh 95 (no result: XBP1 UPR activ, Jurkat NFkB inh, UPR CHOP act, 697 NFkB inh)
O=C(CNc1cccc2ccccc12)N/N=C/c1ccc([N+](=O)[O-])cc1	CHOP inh 72
O=C(CSc1nc2c(cnn2-c2ccccc2)c(=O)[nH]1)c1ccc(Cl)cc1	CHOP inh 92
O=C1N(Nc2ccccc2)C(c2ccc(Br)cc2)C12CCCCC2 (centres undefined)	CHOP inh 72.8

From PubChem
